A selection: hits, their analogues and other compounds. The true share with any hit is near 1.5%.
MK inhibit: blocks S. pneumoniae mevalonate kinase; inhibition, % at 10 µM; hit rate 0.48% among 65,000; purified MK, PK/LDH-coupled NADH absorbance 340 nm;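 active means ranked among the strongest by inhibition in the single 10 µM screen, a fixed top-ranked set picked for dose follow-up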
PMK inhibit: S. pneumoniae PMK inhibition; purified PMK, PK/LDH-coupled NADH absorbance 340 nm; inhibition, % at 10 µM; hit rate 0.49% among 65,000; AID 539;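 active means top-ranked compounds by inhibition in the single 10 µM screen, taking a fixed number of the strongest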
TNAP act DEA: activates human TNAP at intermediate phosphate acceptor concentration. P05186. 64,000 tested, under 10 active. activation factor at 20 µM. purified TNAP, CDP-star luminescence, 100 mM DEA, 30 min; stronger effect = higher value; scale: 0 levamisole-inhibited, 1 vehicle-only enzyme;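 active means activation factor of at least 2 at 20 µM, relative to controls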
Spn DPM-DC inh: S. pneumoniae DPM-DC inhibition; purified DPM-DC, PK/LDH coupled NADH fluorescence; AID 556; hit rate 0.49% among 65,000; calls only at 10 µM;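 active means the 320 compounds with the highest percent inhibition in the single-dose primary screen, excluding strongly autofluorescent ones, cut at about 32% in these data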;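 further: kinetic rate of NADH fluorescence loss reporting ADP formed by the decarboxylase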
AP complement: alternative pathway complement inhibition, orthogonal assay; Human serum alternative complement pathway, LPS-coated ELISA, C3 deposition; tested in compound mixtures; inhibition, % at 5 µM; hit rate 0.08% among 62,000;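 active means inhibition above 30% in each of the two pooled mixtures holding the compound, so the lower value exceeds 30%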
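Test system: human serum complement alternative pathway, C3 deposition onto LPS / Medium: Mg2+-EGTA GVB++ buffer containing human serum at 1:15 dilution / Probe or stimulus: Plate-bound LPS / Times: 1 h at 37 °C / Signal: ELISA with HRP anti-human C3 antibody, TMB substrate, absorbance 450 nm / Measure: percent inhibition / Repeats: two pool placements per compound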
E coli RNAP: Escherichia coli RNA polymerase inhibition; inhibition, %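 (tested at 10 µM)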; hit rate 0.2% among 62,000; P0A8V2; E. coli RNA polymerase, fluorescence transcription assay; AID 559; in the data active means inhibition above about 20%
A number is an active result; - = inactive; . = not tested or not shown; + = active, no number; [ ] = remark or other dose.

SMILES	MK inhibit	PMK inhibit	TNAP act DEA	Spn DPM-DC inh	AP complement	E coli RNAP
Fc1ccccc1OCCCN1CCOCC1	52	-	-	-	-	-
O=C(NCc1ccccn1)c1ccc(Cl)cc1Cl	-	-	-	-	-	-
O=C(COC(=O)Cc1ccc(S(=O)(=O)N2CCOCC2)s1)NCc1ccccc1	49	-	-	-	-	-
Cc1cc(Nc2ccc(F)cc2)n2nc(C)nc2n1	-	-	-	-	-	22
C/C(=N/n1cnnc1)c1cccnc1	-	-	-	-	.	27
COc1ccc(CN2CCN(c3cccc(C)c3C)CC2)cc1OC	51	-	-	-	-	-
Nc1nc2n(n1)C(c1ccc(F)cc1)CC(c1ccc(F)cc1)N2 (stereo not drawn)	-	-	-	-	.	.
Clc1ccccc1OCCN1CCCCC1	41	-	-	-	-	-
COc1cc(CN(C)CCc2ccccn2)cc(OC)c1OC	52	-	-	-	-	-
Cc1cc(-c2ccccc2)nc(N2CCC(C(=O)NC(C)C)CC2)n1	-	-	-	+	-	-
O=C(NCc1nc2ccccc2[nH]1)c1ccco1	-	-	-	-	-	25
OC1CCN(Cc2cccc(Oc3ccccc3)c2)CC1	-	-	-	-	-	.
CCC(C)NC(=O)C1CCN(c2nc(C)cc(C)n2)CC1 (stereo not drawn)	-	-	-	-	-	-
COC(=O)c1cc2occc2n1CC(=O)Nc1ccc(OC)c(OC)c1OC	-	-	-	+	-	-
Cc1noc(C)c1COC(=O)C1(c2cccc(F)c2)CCCC1	-	-	-	-	-	-
CCOC(=O)c1[nH]c(C)c(C(=O)Nc2ccccc2C)c1C	-	-	-	-	-	21
COc1ccc(CC(=O)Nc2ccc(-c3noc(COc4ccccc4C)n3)cc2)cc1	-	-	-	-	-	-
O=C(Nc1ccc(-c2noc(COc3ccccc3Cl)n2)cc1)c1ccco1	-	32	-	-	-	-
CCCCOc1ccc(CN2CCC(O)CC2)cc1	41	-	-	-	-	-
CCOc1cccc(OCCCCN2CCCCC2)c1	-	-	-	-	-	-
CCn1c(=O)cc(OCC(=O)Nc2ccc(Cl)cn2)c2ccccc21	-	-	-	-	-	-
C=CCc1ccccc1OCC(CN1CCCCC1)OC(C)=O (stereo not drawn)	-	-	-	-	-	-
COc1ccc(CN(C)CCc2ccccn2)cc1OC	-	-	-	-	-	-
Cc1ccc(OCCN2CCCCCC2)c(C)c1	-	-	-	-	-	-
Cc1ccc(N2CCN(C(=O)C3CCN(S(=O)(=O)c4cccc5nsnc45)CC3)CC2C)cc1 (stereo not drawn)	-	-	-	-	-	-
SMILES	MK inhibit	PMK inhibit	TNAP act DEA	Spn DPM-DC inh	AP complement	E coli RNAP
Cc1ccc(CN(C)CCc2ccccn2)cc1	56	-	-	-	-	-
CCOC(=O)c1cccc(NC(=O)CN(c2ccc(C)cc2)S(=O)(=O)c2c(C)n[nH]c2C)c1	-	-	-	-	-	-
CCc1ccccc1OCCCCN1CCCC1	71	-	-	-	-	-
CC(C)(C)P(=O)(CO)c1ccccc1 (stereo not drawn)	-	-	-	-	-	-
COc1cc(CN2CCN(c3cccc(C)c3C)CC2)cc(Br)c1O	-	-	-	-	-	-
CCN1CCN(Cc2ccc(NC(=O)Nc3ccc(SC)cc3)cc2)CC1	-	-	-	-	-	-
Cc1cc(C(=O)CSc2nnnn2-c2ccc(Cl)cc2)c(C)n1CC1CCCO1 (stereo not drawn)	-	-	-	+	-	-
COc1cccc(-c2nc(Cc3ccc(OC)c(OC)c3)no2)c1	-	-	-	-	-	-
C=CCc1ccccc1OCCCCN1CCCC1	45	-	-	-	-	-
CCc1ccc(CN(C)CCc2ccccn2)cc1	52	-	-	-	-	-
COc1ccc(OC)c(N2C(=O)CC(Cc3ccc(C)cc3)C2=O)c1 (stereo not drawn)	-	-	.	-	.	.
COc1cc(OC)nc(NC(=O)NS(=O)(=O)c2ccc(OC(F)(F)F)cc2)n1	-	25	-	-	-	-
COc1ccc2oc(C(=O)C3CC3)c(NC(=O)CCCN3C(=O)c4ccccc4C3=O)c2c1	-	-	-	-	-	-
CCOC(=O)c1c(C)[nH]c(C(=O)COC(=O)c2ccccc2NC(=O)c2ccco2)c1C	-	-	-	+	-	-
CSc1ccc(CN2CCC(O)CC2)cc1	58	-	-	-	-	-
COc1ccc(CN2CCC(C(=O)N3CCN(c4ccccc4F)CC3)CC2)cc1OC	52	-	-	-	-	-
COc1cc(CN2CCC(C(=O)N3CCN(c4ccccc4F)CC3)CC2)cc(OC)c1OC	-	-	-	-	-	-
CC(=O)Nc1ccc(C(=O)OCCC(C)C)cc1	-	-	-	-	-	68
COc1cccc(OCCCN2CCCCC2)c1	-	-	-	-	-	-
CCCCOC(=O)c1ccc(NC(=O)C(CCS(C)(=O)=O)NC(C)=O)cc1 (stereo not drawn)	-	-	-	-	-	-
O=C(COc1ccc2ccccc2c1Br)Nc1ncn[nH]1	-	-	-	-	-	-
CCN(CCCNC(=O)CCc1nc(-c2ccc(OC)cc2)no1)c1cccc(C)c1	-	-	-	-	-	-
CCOC(=O)c1[nH]c(COC(=O)c2ccccc2NC(=O)c2ccco2)c(C(=O)OCC)c1C	-	-	-	-	-	-
COc1cccc(OCCCCN2CCCCC2)c1	55	-	-	-	-	-
Cc1cccc(NC(=O)c2cc(N3CCOCC3)nc3ccccc23)c1	-	-	-	-	.	21
SMILES	MK inhibit	PMK inhibit	TNAP act DEA	Spn DPM-DC inh	AP complement	E coli RNAP
O=C(NCc1ccccc1)C1C2C=CC3(CN(Cc4cccnc4)C(=O)C13)O2 (stereo not drawn)	-	27	-	-	-	-
CN(CCc1ccccn1)Cc1ccc(Cl)cc1	59	-	-	-	-	-
Cc1cccc(N2CCN(C(=O)c3cc4c(=O)n(C)c5ccccc5c4n3C)CC2C)c1 (stereo not drawn)	-	-	-	-	-	-
Cc1ccccc1N1C(=O)N(c2cccc(C(F)(F)F)c2)C2CS(=O)(=O)CC21 (stereo not drawn)	-	-	-	-	-	-
Cc1cc(C(=O)CSc2nnnn2-c2ccccc2)c(C)n1CC1CCCO1 (stereo not drawn)	-	-	-	-	-	-
COC(=O)Cn1cnc(=O)c(C#N)c1/C=C/N(C)C	-	-	-	-	-	-
Cc1ccc(C)c(-c2nc3cc(N)ccc3o2)c1	-	-	-	+[fluoresces]	-	-
O=C1CC(N2CCN(Cc3ccc4c(c3)OCO4)CC2)C(=O)N1CCc1ccccc1 (stereo not drawn)	-	-	-	-	-	-
CC1(C)Cc2c(sc3nc(SCC#N)n(C4CCCCC4)c(=O)c23)CO1	-	-	-	-	.	-
Cc1ccccc1OCCCN1CCCC1	43	-	-	-	-	-
